Assay results from ChEMBL document CHEMBL4346674, “Structure-activity relationships and mechanistic studies of novel mitochondria-targeted, leishmanicidal derivatives of the 4-aminostyrylquinoline scaffold” (Eur J Med Chem, 2019).
The source made the active and inactive calls.

How the values were obtained:
Leishmania pifanoi [1] = assay: Antileishmanial activity against Leishmania pifanoi […] axenic amastigotes incubated for 96 hrs by MTT assay; format: functional, organism-based
Outline: (§1)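 Parasites washed in HBSS-Glc and resuspended at 2×10^6 cells/ml in fresh growth medium with compound at 0.78-50.0 µM. Promastigotes grown in RPMI 1640-modified medium + 10% HIFCS, 72 h at 26 °C; axenic amastigotes in medium 199 + 20% HIFCS + 50 µg/ml hemin, 96 h at 32 °C. MTT 0.5 mg/ml for 2 h, formazan dissolved in SDS (5% final), absorbance 590 nm. Triplicates, ≥2 experiments, IC50 computed.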

Leishmania donovani [2] = assay: Antileishmanial activity against Leishmania donovani MHOM/SD/00/1S-2D promastigotes incubated for 72 hrs by MTT assay; format: functional, organism-based; outline: as §1
J774 = assay: Cytotoxicity against mouse J774 cells incubated for 48 hrs by MTT assay; format: cell-based; conditions: J774, 48 h
Outline: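 J774.1 cells grown in RPMI-1640 + 10% heat-inactivated FCS, 2 mM L-glutamine, penicillin-streptomycin, 37 °C, 5% CO2. Seeded at 10^5 cells/well and left overnight, then compound in fresh medium for 48 h. MTT 0.5 mg/ml final, 2 h; SDS 0.1% final, 2 h at 37 °C; read at 595 nm. Triplicate samples, ≥2 independent experiments; CC50 calculated.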

[3] = Selectivity index, ratio of IC50 for mouse J774 cells to IC50 for Leishmania pifanoi […] axenic amastigotes; format: toxicity; conditions: read-out: Ratio IC50
Leishmania donovani [4] = assay: Antileishmanial activity against Leishmania donovani promastigotes harboring 3-Luc gene assessed as decrease in parasites viability using DMNEP-D-luciferin as substrate at 50 uM incubated for 10 mins by luminescence assay relative to control; format: functional
Outline: (§2)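 3-Luc L. donovani promastigotes, episomally expressing cytoplasmic firefly luciferase and grown at 26 °C in RPMI 1640-modified medium + 10% HIFCS with G-418 (30 µg/ml). Assay: cells at 20 × 10^6/ml in HBSS-Glc with caged DMNPE-luciferin (50 µM final). Compound added once luminescence plateaued; luminescence followed over time, expressed as % of value at addition (100%). Luciferase inhibition controls run.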

Leishmania donovani [5] = assay: Induction of plasma membrane permeabilization in Leishmania donovani MHOM/SD/00/1S-2D promastigotes at 50 uM by sytox green-based fluorescence assay; format: functional, organism-based
Outline: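 Promastigotes at 20×10^6 cells/ml in HBSS-Glc with SYTOX Green 1.0 μM final. Compound added after a stable baseline; fluorescence rise (ex 504/em 524 nm) monitored. Values given as percent of full permeabilization by 0.1% Triton X-100.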

Leishmania donovani [6] = assay: Induction of mitochondrial dysfunction in Leishmania donovani MHOM/SD/00/1S-2D promastigotes as mitochondrial membrane potential at 50 uM incubated for 4 hrs by Rh123 staining based flow cytometry; format: functional, organism-based
Leishmania donovani [7] = assay: Induction of mitochondrial dysfunction in Leishmania donovani MHOM/SD/00/1S-2D promastigotes as mitochondrial membrane potential at 25 uM incubated for 4 hrs by Rh123 staining based flow cytometry; format: functional, organism-based
Leishmania donovani [8] = assay: Induction of cell cycle arrest in Leishmania donovani MHOM/SD/00/1S-2D promastigotes assessed as cell accumulation in subG1 phase at 10 uM incubated for 48 hrs by propidium iodide staining based flow cytometric analysis (RVb = 4.6%); format: functional
Leishmania donovani [9] = assay: Induction of morphological damage in Leishmania donovani MHOM/SD/00/1S-2D promastigotes assessed as increase in intracellular acidic pH at 5 uM pretreated with acridine orange followed by compound addition and measured at 1 hr by acridine orange based confocal microscopic method; format: functional, organism-based
Outline: (§3)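 Promastigotes at 40×10^6 cells/ml loaded with acridine orange 2 μM (5 min, 26 °C), washed and readjusted to the same density. Kinetic fluorescence (ex 488/em 530 nm) followed after adding compound 5 μM once the signal was stable. For confocal imaging, loaded cells were given compound 5 μM for 1 h, washed and immobilized on hydrogel; imaged at ex 488/em 650 nm.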

Leishmania donovani [10] = assay: Induction of morphological damage in Leishmania donovani MHOM/SD/00/1S-2D promastigotes assessed as increase in intracellular acidic pH at 5 uM pretreated with acridine orange followed by compound addition by acridine orange based fluorescence assay; format: functional, organism-based; outline: as §3
Leishmania pifanoi [11] = assay: Antileishmanial activity against CFSE-labelled Leishmania pifanoi MHOM/VE/60/Ltrod axenic amastigotes infected in mouse peritoneal macrophage assessed as infection index at 10 uM incubated for 12 hrs by DAPI staining based confocal microscopic method (reference value: 5.3 +/- 2.5); format: functional
Leishmania donovani [12] = assay: Antileishmanial activity against Leishmania donovani promastigotes harboring 3-Luc gene assessed as threshold concentration of compound using DMNEP-D-luciferin as substrate measured at < 5 mins by luminescence assay; format: functional; outline: as §2
[13] = Drug localization in mitochondria of Leishmania pifanoi MHOM/VE/60/Ltrod axenic amastigotes assessed as punctate pattern formation at 20 uM incubated for 1 hr by DAPI staining based confocal microscopic method; format: ADME
Outline: (§4)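 Living axenic amastigotes given compound 20 µM for 1 h at 32 °C, then DAPI 5 µg/ml for 30 min before confocal imaging. Compound ex 488/em 520 nm, DAPI ex 350/em 460 nm. For depolarized mitochondria, 1 mM KCN added 15 min before compound. For colocalization, MitoTracker Red 0.05 µM (10 min, 32 °C) preceded compound; overlap given as Pearson coefficient.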

[14] = Drug localization in KCN-induced depolarized Leishmania pifanoi MHOM/VE/60/Ltrod axenic amastigotes mitochondria at 20 uM pretreated with KCN for 15 mins followed by compound addition and measured at 1 hr by MitoTracker dye based confocal microscopic method; format: ADME; outline: as §4
Leishmania donovani [15] = assay: Induction of morphological changes in Leishmania donovani MHOM/SD/00/1S-2D promastigotes assessed as swollen mitochondrion at 5 uM incubated for 12 hrs by TEM analysis; format: functional, organism-based
Outline: (§5)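 Promastigotes held in full growth medium with compound 5 μM for 12 h. Washed with HBSS, fixed in 5% glutaraldehyde, post-fixed with 2.5% OsO4 for 1 h, dehydrated through graded ethanol, treated with propylene oxide, embedded in Epon 812. Sections cut with a diamond knife and examined by transmission electron microscopy.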

Leishmania donovani [16] = assay: Induction of cell cycle arrest in Leishmania donovani MHOM/SD/00/1S-2D promastigotes assessed as cell accumulation in subG1 phase at 20 uM incubated for 48 hrs by propidium iodide staining based flow cytometric analysis (RVb = 4.6%); format: functional
Leishmania donovani [17] = assay: Induction apoptosis in Leishmania donovani MHOM/SD/00/1S-2D promastigotes at 20 uM incubated for 48 hrs by propidium iodide staining based flow cytometric analysis; format: functional, organism-based
Leishmania donovani [18] = assay: Induction of morphological changes in Leishmania donovani MHOM/SD/00/1S-2D promastigotes assessed as strong vacuolization of the cytoplasm at 5 uM incubated for 12 hrs by TEM analysis; format: functional, organism-based; outline: as §5
Leishmania donovani [19] = assay: Induction of morphological changes in Leishmania donovani MHOM/SD/00/1S-2D promastigotes assessed as appearance of distended acidocalcisomes at 5 uM incubated for 12 hrs by TEM analysis; format: functional, organism-based; outline: as §5
[20] = Inhibition of luciferase (unknown origin) at 50 uM

Compound | IC50 (Leishmania pifanoi [1]) | IC50 (Leishmania donovani [2]) | IC50 (J774) | selectivity ratio [3] | Activity (Leishmania donovani [4]) | Activity (Leishmania donovani [5]) | further results
CCN(CC)Cc1cc(Nc2cc(/C=C/c3ccccc3)nc3ccccc23)ccc1O | 9 µM | 9.6 µM | 37 µM | 4.1 | 81.8% |  | 
O=C(CNc1ccc(Cl)cc1Cl)NCCNc1cc(/C=C/c2ccccc2)nc2ccccc12 | 1.2 µM | 8.4 µM | > 50 µM | > 41.6 |  |  | 
Cc1cc(N)c2ccccc2n1 | > 50 µM | 10.9 µM | > 50 µM |  |  |  | 
C(=C\c1cc(-c2c[nH]c3ccccc23)c2ccccc2n1)/c1ccccc1 | 1 µM | 1.5 µM | 4.1 µM | 4.1 | 64.6% |  | 
O=C(CN1CCCCC1)NCCNc1cc(/C=C/c2ccccc2)nc2ccccc12 | 1.2 µM | 2.1 µM | 4.7 µM | 3.4 | 46.4% | inactive | Activity (Leishmania donovani [6]): Active; Activity (Leishmania donovani [7]): Active
CCOCC(=O)NCCCCNc1cc(/C=C/c2ccccc2)nc2ccccc12 | 4.5 µM | 1.06 µM | 7.2 µM | 1.6 |  | inactive | 
O=C(CNc1ccccc1)NCCNc1cc(/C=C/c2ccccc2)nc2ccccc12 | 4.3 µM | 3.3 µM | 7.8 µM | 1.8 |  |  | 
O=C(CNc1ccc(Cl)cc1Cl)NCCCCNc1cc(/C=C/c2ccccc2)nc2ccccc12 | 12.3 µM | 2.1 µM | 7.3 µM | 0.6 |  |  | 
O=C(CN1CCCC1)NCCCCNc1cc(/C=C/c2ccccc2)nc2ccccc12 | 5.3 µM | 0.2 µM | 7.1 µM | 1.4 | 23.3% | inactive | Activity (Leishmania donovani [6]): Active; Activity (Leishmania donovani [7]): Active
CC(=O)N(C(C)=O)c1cc(/C=C/c2ccccc2)nc2ccccc12 | 13.4 µM | 35.1 µM | > 25 µM | > 1.86 |  |  | 
CC(C)(C)OC(=O)NCCNc1cc(/C=C/c2ccccc2)nc2ccccc12 | 4.3 µM | 0.45 µM | 6.6 µM | 1.5 |  |  | 
NCCNc1cc(/C=C/c2ccccc2)nc2ccccc12 | > 50 µM | 2.4 µM | 4.6 µM | < 0.1 |  |  | 
O=C(CN1CCOCC1)NCCNc1cc(/C=C/c2ccccc2)nc2ccccc12 | > 25 µM | 1.3 µM | > 50 µM |  | 79.8% | inactive | 
O=C(CN1CCCC1)NCCNc1cc(/C=C/c2ccccc2)nc2ccccc12 | 0.9 µM | 2.1 µM | 12.5 µM | 13.9 | 49.9% | inactive | 
CC(C)(C)OC(=O)NCCCCNc1cc(/C=C/c2ccccc2)nc2ccccc12 | 4.9 µM | 0.56 µM | 3.7 µM | 0.8 |  |  | 
COc1ccc2nc(C)cc(Nc3ccc(Oc4ccc(Cl)c5ccccc45)c(Cl)c3)c2c1 | 6.2 µM | 4.4 µM | > 50 µM | > 8.1 |  |  | Activity (Leishmania donovani [8]): 22.5%
C(=C\c1ccc2ccccc2n1)/c1ccccc1 | > 50 µM | > 50 µM | > 50 µM |  |  |  | Activity (Leishmania donovani [9]): inactive; Activity (Leishmania donovani [10]): inactive
CN1CCN(CC(=O)NCCNc2cc(/C=C/c3ccccc3)nc3ccccc23)CC1 | 3.5 µM | 3.5 µM | 34 µM | 9.7 | 78.5% | inactive | 
Nc1cc(/C=C/c2ccccc2)nc2ccccc12 | 8.9 µM | 0.5 µM | 4.4 µM | 0.5 |  |  | 
CCOCC(=O)NCCNc1cc(/C=C/c2ccccc2)nc2ccccc12 | 1.6 µM | 3.4 µM | 22.2 µM | 13.8 | 16.7% | inactive | Activity_index (Leishmania pifanoi [11]): 1.6; Activity (Leishmania donovani [12]): 3.12 µM; Activity (Leishmania donovani [6]): Active; Activity (Leishmania donovani [7]): Active; Drug uptake [13]: Active; Drug uptake [14]: Active; Activity (Leishmania donovani [15]): Active; Activity (Leishmania donovani [16]): 4.3%; Activity (Leishmania donovani [17]): inactive; Activity (Leishmania donovani [18]): Active; Activity (Leishmania donovani [19]): Active; Activity (Leishmania donovani [9]): Active; Activity (Leishmania donovani [10]): Active; inhibition [20]: < 2%
O=C(CN1CCN(c2ccccc2)CC1)NCCNc1cc(/C=C/c2ccccc2)nc2ccccc12 | 1.5 µM | 2.1 µM | 4.5 µM | 3 |  |  | 
O=C(CNc1ccccc1)NCCCCNc1cc(/C=C/c2ccccc2)nc2ccccc12 | 6.9 µM | 1.6 µM | 3.3 µM | 0.48 |  |  | 
CC(=O)Nc1cc(/C=C/c2ccccc2)nc2ccccc12 | 9.5 µM |  | > 25 µM | > 2.6 |  |  | 
CN(C)CC(=O)NCCNc1cc(/C=C/c2ccccc2)nc2ccccc12 | 1.1 µM | 1.6 µM | 15 µM | 13.6 | 62.7% | inactive | 
CCN(CC)CC(=O)NCCNc1cc(/C=C/c2ccccc2)nc2ccccc12 | 0.9 µM | 1.6 µM | 0.7 µM | 0.8 | 43.2% | inactive | 
NCCCCNc1cc(/C=C/c2ccccc2)nc2ccccc12 | > 25 µM | 0.44 µM | 6.6 µM | < 0.3 |  |  | 
